{"data": "Results gathered from unrelated publications", "action": "agonist", "Neuromedin-U receptor 2": "Neuromedin-U receptor 2 (Mus musculus, UniProt Q8BZ39)", "MC3R": "Melanocortin receptor 3 (MC3R, Homo sapiens, UniProt P41968)", "DRD2": "D(2) dopamine receptor (DRD2, Homo sapiens, UniProt P14416)", "Peroxisome proliferator-activated receptor alpha": "Peroxisome proliferator-activated receptor alpha (Rattus norvegicus, UniProt P37230)", "GPR84": "G-protein coupled receptor 84 (GPR84, Homo sapiens, UniProt Q9NQS5)", "AVPR2": "Vasopressin V2 receptor (AVPR2, Homo sapiens, UniProt P30518)", "note": "Compare with care: the assays were run in different laboratories."}
{"SMILES": "CC(C)C[C@H](NC(=O)[C@H](Cc1ccccc1)NC(=O)[C@@H](N)Cc1ccc(O)cc1)C(=O)N[C@@H](Cc1ccccc1)C(=O)N[C@@H](CCCNC(=N)N)C(=O)N1CCC[C@H]1C(=O)N[C@@H](CCCNC(=N)N)C(=O)N[C@@H](CC(N)=O)C(N)=O", "target": "Neuromedin-U receptor 2", "observed": "β-arrestin recruitment", "EC50 [nM]": 8.32}
{"SMILES": "CC(=O)N[C@H]1CSSC[C@@H](C(=O)N[C@@H](Cc2c[nH]c3ccccc23)C(N)=O)NC(=O)[C@@H](Cc2ccccc2)NC(=O)[C@H](CCCNC(=N)N)NC1=O", "target": "MC3R", "observed": "cAMP", "EC50 [nM]": 2400}
{"SMILES": "FC(F)(F)c1nc2cc(OCCCCN3CCN(c4cccc(Cl)c4Cl)CC3)ccc2s1", "target": "DRD2", "observed": "β-arrestin recruitment", "EC50 [nM]": 160}
{"SMILES": "CC(C)(Oc1ccc(C(=O)c2ccc(Cl)cc2)cc1)C(=O)O", "target": "Peroxisome proliferator-activated receptor alpha", "observed": "reporter gene", "method": "luciferase", "EC50 [nM]": 194000}
{"SMILES": "CC(C)C[C@H](NC(=O)[C@H](Cc1ccccc1)NC(=O)[C@H](Cc1ccc(O)cc1)NC(=O)CNC(=O)[C@H](CCCNC(=N)N)NC(=O)[C@H](CO)NC(=O)[C@H](CCC(N)=O)NC(=O)[C@H](CO)NC(=O)[C@H](C)NC(=O)[C@H](Cc1ccccc1)NC(=O)[C@@H]1CCCN1C(=O)[C@H](CO)NC(=O)[C@H](CCC(N)=O)NC(=O)[C@H](Cc1ccccc1)NC(=O)[C@H](CCC(=O)O)NC(=O)[C@H](CCC(=O)O)NC(=O)[C@H](CC(=O)O)NC(=O)[C@@H](NC(=O)[C@H](CCCNC(=N)N)NC(=O)[C@@H](N)Cc1ccccc1)C(C)C)C(=O)N[C@@H](Cc1ccccc1)C(=O)N[C@@H](CCCNC(=N)N)C(=O)N1CCC[C@H]1C(=O)N[C@@H](CCCNC(=N)N)C(=O)N[C@@H](CC(N)=O)C(N)=O", "target": "Neuromedin-U receptor 2", "observed": "β-arrestin recruitment", "EC50 [nM]": 0.331}
{"SMILES": "O=c1[nH]c(NCCc2ccc(Br)cc2)c(Br)c(=O)[nH]1", "target": "GPR84", "observed": "cAMP", "EC50 [nM]": 372}
{"SMILES": "C[C@H](NC(=O)Cc1ccccc1)C(=O)N[C@H](Cc1c[nH]c2ccccc12)C(=O)NCCc1ccccc1", "target": "Bombesin receptor subtype-3 (Brs3, Rattus norvegicus, UniProt Q8K418)", "observed": "calcium signal", "method": "fluorescence", "EC50 [nM]": 110}
{"SMILES": "CCCCCCCCCCNc1cc(O)nc(O)n1", "target": "GPR84", "observed": "cAMP", "EC50 [nM]": 20.9}
{"SMILES": "NCCCC[C@H](NC(=O)[C@@H]1CCCN1C(=O)[C@@H]1CSSC[C@H](NC(=O)CNC(=O)CNC(=O)CN)C(=O)N[C@@H](Cc2ccc(O)cc2)C(=O)N[C@@H](Cc2ccccc2)C(=O)N[C@@H](CCC(N)=O)C(=O)N[C@@H](CC(N)=O)C(=O)N1)C(=O)NCC(N)=O", "target": "AVPR2", "observed": "cAMP", "method": "TR-FRET", "EC50 [nM]": 28}
{"SMILES": "O=Nc1c(NCCCc2ccccc2)[nH]c(=O)[nH]c1=O", "target": "GPR84", "observed": "cAMP", "EC50 [nM]": 1500}
{"SMILES": "CCCC[C@H](NC(=O)[C@H](CO)NC(=O)[C@H](Cc1ccc(O)cc1)NC(=O)[C@H](CO)NC(C)=O)C(=O)N[C@@H](CCC(=O)O)C(=O)N[C@@H](Cc1c[nH]cn1)C(=O)N[C@@H](C)C(=O)N[C@@H](CCCNC(=N)N)C(=O)N[C@@H](Cc1c[nH]c2ccccc12)C(=O)NCC(=O)N[C@@H](CCCCN)C(=O)N1CCC[C@H]1C(=O)N[C@H](C(=O)NCC(=O)N[C@@H](CCCCN)C(=O)N[C@@H](CCCCN)C(=O)N[C@@H](CCCNC(=N)N)C(N)=O)C(C)C", "target": "MC3R", "observed": "cAMP", "EC50 [nM]": 165}
{"SMILES": "O=c1cc(NCCc2cccc(F)c2)[nH]c(=O)[nH]1", "target": "GPR84", "observed": "cAMP", "EC50 [nM]": 389}
{"SMILES": "CNc1nc2cc(OCCCCN3CCN(c4cccc5ccc(C)nc45)CC3)ccc2s1", "target": "DRD2", "observed": "cAMP", "method": "luciferase", "EC50 [nM]": 28}
{"SMILES": "CC(C)=CCNc1ncnc2c1ncn2[C@@H]1O[C@H](CO)[C@@H](O)[C@H]1O", "target": "Adenosine receptor A3 (ADORA3, Homo sapiens, UniProt P0DMS8)", "observed": "cAMP", "EC50 [nM]": 2000}
{"SMILES": "CCCCCCCCCNc1cc(=O)[nH]c(=O)[nH]1", "target": "GPR84", "observed": "cAMP", "EC50 [nM]": 30.2}
{"SMILES": "Cc1ccc(C)c(OCCCC(C)(C)C(=O)O)c1", "target": "Peroxisome proliferator-activated receptor alpha", "observed": "reporter gene", "method": "luciferase", "EC50 [nM]": 122000}
{"SMILES": "NCCCC[C@H](NC(=O)[C@@H]1CCCN1C(=O)[C@@H]1CSSC[C@H](N)C(=O)N[C@@H](Cc2ccc(O)cc2)C(=O)N[C@@H](Cc2ccccc2)C(=O)N[C@@H](CCC(N)=O)C(=O)N[C@@H](CC(N)=O)C(=O)N1)C(=O)NCC(N)=O", "target": "AVPR2", "observed": "cAMP", "method": "TR-FRET", "EC50 [nM]": 0.024}
